ChEMBL document CHEMBL1158481, “Adenine-based acyclic nucleotides as novel P2X3 receptor ligands” (J Med Chem, 2009)
Calls of active or inactive are those of the source. The rule behind the calls is not given here.

Experiments:
Conditions in all cases: HEK293
[1] = target: T1, P2X purinoceptor 3 (Rattus norvegicus) (UniProt P49654); assay: Agonist activity at rat P2X3 receptor expressed in HEK cells assessed as induction of inward current at 100 uM by patch clamp method relative to alpha, beta-meATP; type: functional, cell-based
T1 sequence (whole entry): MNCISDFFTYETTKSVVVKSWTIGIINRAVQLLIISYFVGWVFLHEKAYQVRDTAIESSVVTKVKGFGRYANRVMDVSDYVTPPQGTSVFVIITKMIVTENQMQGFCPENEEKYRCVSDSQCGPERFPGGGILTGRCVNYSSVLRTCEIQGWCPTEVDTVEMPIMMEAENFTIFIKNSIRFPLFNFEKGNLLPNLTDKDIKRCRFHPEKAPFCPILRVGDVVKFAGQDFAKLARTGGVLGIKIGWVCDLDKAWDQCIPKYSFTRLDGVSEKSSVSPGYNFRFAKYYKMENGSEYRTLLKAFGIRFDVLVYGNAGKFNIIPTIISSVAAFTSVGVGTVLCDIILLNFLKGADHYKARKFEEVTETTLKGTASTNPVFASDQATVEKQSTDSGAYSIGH
How it was run: (§1)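 HEK 293T cells transiently transfected with rat P2X3 (calcium phosphate), recorded 48 h post-transfection by whole-cell patch clamp at -60 mV in HEPES-buffered saline pH 7.4, CsCl pipette. Compound applied at 100 μM by rapid superfusion; inward current compared with averaged control current from ≥3 applications of α,β-meATP 100 μM for 2 s, 5 min apart.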

[2] = target: T1, P2X purinoceptor 3 (Rattus norvegicus); assay: Agonist activity at rat P2X3 receptor expressed in HEK cells assessed as induction of alpha, beta-meATP inward current at 100 uM pretreated before alpha, beta-meATP induction by patch clamp method; type: functional, cell-based
How it was run: (§2)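 Rat P2X3 subunit plasmid transfected (calcium phosphate) into HEK 293T cells, used 48 h later. Whole-cell clamp at -60 mV, fast superfusion; acyclic nucleotide (100 μM) preapplied 20 s, then α,β-meATP 100 μM for 2 s. Peak inward current expressed as % of control α,β-meATP response; n=7 cells, mean ± SEM, paired t or Mann-Whitney test.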

[3] = target: T1, P2X purinoceptor 3 (Rattus norvegicus); assay: Activity at rat P2X3 receptor expressed in HEK cells assessed as induction of inward current at 100 uM by patch clamp method; type: cell-based; how it was run: as §1
[4] = target: T1, P2X purinoceptor 3 (Rattus norvegicus); assay: Antagonist activity at rat P2X3 receptor expressed in HEK cells assessed as inhibition of alpha, beta-meATP-induced inward current at 100 uM by patch clamp method; type: functional, cell-based; set-up: scale not given: the % may be the effect or the level left; how it was run: as §2
[5] = target: T1, P2X purinoceptor 3 (Rattus norvegicus); assay: Activity at rat P2X3 receptor expressed in HEK cells assessed as depression of amplitude current subsequent response to alpha, beta-meATP by patch clamp method relative to control; type: cell-based; how it was run: as §2
[6] = target: T1, P2X purinoceptor 3 (Rattus norvegicus); assay: Activity at rat P2X3 receptor expressed in HEK cells assessed inhibition of alpha, beta-meATP induced response by patch clamp method; type: cell-based; how it was run: as §2

| Compound | Activity [1] | Activity [3] | also measured |
| --- | --- | --- | --- |
| Nc1nc(OCCc2ccccc2)nc2c1ncn2CCCCOP(=O)(O)OP(=O)(O)OP(=O)(O)O | Active |  |  |
| Nc1nc(OCCc2ccccc2)nc2c1ncn2CCCCOP(=O)(O)OP(=O)(O)O | Active |  |  |
| CCCCC#Cc1nc(N)c2ncn(CCCCOP(=O)(O)OP(=O)(O)OP(=O)(O)O)c2n1 | 38% | Active | Activity [6]: Active |
| Nc1nc(Cl)nc2c1ncn2CCCCOP(=O)(O)OP(=O)(O)O | Active |  |  |
| Nc1nc(Cl)nc2c1ncn2CCCCOP(=O)(O)OP(=O)(O)OP(=O)(O)O | 30% |  |  |
| Nc1nc(OCCc2ccccc2)nc2c1ncn2CCCCOP(=O)(O)O | inactive |  | Activity [4]: 20% |
| Nc1ncnc2c1ncn2CCCCOP(=O)(O)OP(=O)(O)O | 32% |  |  |
| Nc1ncnc2c1ncn2[C@@H]1O[C@H](COP(=O)(O)CP(=O)(O)OP(=O)(O)O)[C@@H](O)[C@H]1O (single isomer, unassigned) |  | Active |  |
| Nc1nc(I)nc2c1ncn2CCCCOP(=O)(O)OP(=O)(O)OP(=O)(O)O | 60% | Active | Activity [6]: Active |
| CCCCC#Cc1nc(N)c2ncn(CCCCOP(=O)(O)O)c2n1 | inactive | inactive | Activity [4]: 20% |
| Nc1ncnc2c1ncn2CCCCOP(=O)(O)OP(=O)(O)OP(=O)(O)O | 36% |  |  |
| Nc1ncnc2c1ncn2CCCCOP(=O)(O)O | inactive |  |  |

More lines, main results first:

| Activity [1] | Activity [3] | Compound | also measured |
| --- | --- | --- | --- |
| 25% | Active | Nc1nc(N)c2ncn(CCCCOP(=O)(O)OP(=O)(O)OP(=O)(O)O)c2n1 | Activity [2]: 17% |
| inactive | inactive | Nc1nc(N)c2ncn(CCCCOP(=O)(O)O)c2n1 | Activity [4]: 20% |
| inactive | inactive | Nc1nc(I)nc2c1ncn2CCCCOP(=O)(O)O | Activity [5]: 80%; Activity [4]: 20% |
| inactive |  | Nc1nc(Cl)nc2c1ncn2CCCCOP(=O)(O)O | Activity [4]: 20% |
| Active | Active | Nc1nc(N)c2ncn(CCCCOP(=O)(O)OP(=O)(O)O)c2n1 |  |
